Columns and labels:
[1] = Bioavailability in dog; assay type: ADME, organism-based, Canis lupus familiaris; conditions: in vivo
[2] = system: Hepatitis C virus; test: Antiviral activity against HCV in human hepatoma cells assessed as inhibition of RNA replication by replicon assay; assay type: functional, Hepacivirus hominis
[3] = AUC in monkey at 3 mg/kg, po; assay type: ADME, organism-based, Macaca mulatta; set-up: dose 3 mg/kg, route oral; conditions: rhesus monkey, plasma
[4] = Inhibition of HCV NS4A tagged recombinant single chain NS3 protease after 15 mins; set-up: species or system Hepacivirus hominis
[5] = Selectivity for HCV NS3 protease over human neutrophil elastase
Summary of the method: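 Ratio of inhibitory activity against human neutrophil elastase to that against HCV protease (HNE/HCV), taken as selectivity. HCV activity was from a continuous protease assay using NS4A-tethered single-chain NS3 serine protease, giving Ki* as the equilibrium constant for reversible covalent binding of the electrophilic ketone to the active-site serine. Compounds were tested as P1-epimer diastereomer mixtures.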

Structure (SMILES): CC(C)(C)NC(=O)N[C@H](C(=O)N1C[C@H]2[C@@H]([C@H]1C(=O)NC(CC1CCC1)C(=O)C(N)=O)C2(C)C)C(C)(C)C (stereo not given in full) [BOCEPREVIR]
- bioavailability [1]: 34%
- EC90 [2]: 0.35 µM
- AUC [3]: 120 nM·h
- Ki [4]: 0.014 µM
- Ratio [5]: 2200
